Measurements of several laboratories.
Compare with care: the assays were run in different laboratories.
Cell line: Vero
Effect on: cell growth or viability

Cn1cc2c3c1C(=O)C(N)=C(Cl)C3=NCC2  IC50 (MTT; 72 h): > 21.3 µM
[C-]#[N+]C(C)(C)C[C@@H]1C[C@H](C)[C@H]2CC[C@H](C)[C@@]3([N+]#[C-])CCC(=C)[C@@H]1[C@H]23  IC50: 99.7 µM
N#CCCCOc1ccc(Oc2ccccc2)cc1  CC50 (72 h): > 20 µM
Nc1nc(N)c(CNCCc2ccc(Cl)c(Cl)c2)c(C2CC2)n1  IC50 (SRB): 21 µM
O=[N+]([O-])c1ccc(-c2nn(-c3ccccc3)c3sc(NC(c4ccccc4O)P(=O)(Oc4ccccc4)Oc4ccccc4)nc23)cc1 (stereo not drawn)  IC50 (SRB): > 100 µM
COc1ccccc1CCNCc1c(N)nc(N)nc1C1CC1  IC50 (SRB): > 100 µM
CN(CC[C@H](N)CC(=O)N[C@H]1C=C[C@H](n2ccc(N)nc2=O)O[C@@H]1C(=O)O)C(=N)N  IC50: 13.9 µM
Nc1nc(N)c(CNCCc2ccc(Cl)cc2Cl)c(C2CC2)n1  IC50 (SRB): 31 µM
CSc1c2c3c(n1C)C(=O)C(=O)C(Cl)=C3NCC2  IC50 (MTT; 72 h): > 17.7 µM
CO[C@H]1/C=C/O[C@@]2(C)Oc3c(C)c(O)c4c(O)c(c(/C=N/N5CCN(C)CC5)c(O)c4c3C2=O)NC(=O)/C(C)=C\C=C\[C@H](C)[C@H](O)[C@@H](C)[C@@H](O)[C@@H](C)[C@H](OC(C)=O)[C@@H]1C  IC50: 113 µM
CN(C)c1ccc(C(Nc2nc3c(-c4ccc([N+](=O)[O-])cc4)nn(-c4ccccc4)c3s2)P(=O)(Oc2ccccc2)Oc2ccccc2)cc1 (stereo not drawn)  IC50 (SRB): > 100 µM
FC(F)(F)Oc1ccc(Oc2ccc(CNCCNC3C4CC5CC(C4)CC3C5)cc2)cc1 (stereo not drawn)  IC50 (18 h): 3.9 µg/mL
Nc1nc(N)c(CNCCc2ccccc2Cl)c(C2CC2)n1  IC50 (SRB): 67 µM
NNC(=O)c1ccncc1  IC50 (18 h): 18000 µg/mL
N#CCCOc1ccc(Oc2ccccc2)cc1  CC50 (72 h): > 20 µM
C[C@H]1O[C@H](O[C@H]2CC[C@H](n3ccc(NC(=O)c4ccc(NC(=O)[C@@](C)(N)CO)cc4)nc3=O)O[C@@H]2C)[C@H](O)[C@@H](O)[C@@H]1N(C)C  IC50: > 100 µM
Nc1nc(N)c(CNCCc2cccc(F)c2)c(C2CC2)n1  IC50 (SRB): > 100 µM
CCCCCCCCn1cc(CN2CCC3(CC2)OCCO3)c2ccc(OC)cc21  IC50: 46 µM
